In ChEMBL document CHEMBL3351938, “C5-Alkyl-2-methylurea-Substituted Pyridines as a New Class of Glucokinase Activators” (ACS Med Chem Lett, 2014):
Values after ≈ are worked out from the molar mass of the structure shown.

Experiments:
Hexokinase-4 [1] = biological target: T1, Hexokinase-4 (Homo sapiens, UniProt P35557); test: Activation of human recombinant Glucokinase measured over 5 mins by G6-PD coupled assay in presence of 5 mM glucose
T1 sequence (P35557 whole entry): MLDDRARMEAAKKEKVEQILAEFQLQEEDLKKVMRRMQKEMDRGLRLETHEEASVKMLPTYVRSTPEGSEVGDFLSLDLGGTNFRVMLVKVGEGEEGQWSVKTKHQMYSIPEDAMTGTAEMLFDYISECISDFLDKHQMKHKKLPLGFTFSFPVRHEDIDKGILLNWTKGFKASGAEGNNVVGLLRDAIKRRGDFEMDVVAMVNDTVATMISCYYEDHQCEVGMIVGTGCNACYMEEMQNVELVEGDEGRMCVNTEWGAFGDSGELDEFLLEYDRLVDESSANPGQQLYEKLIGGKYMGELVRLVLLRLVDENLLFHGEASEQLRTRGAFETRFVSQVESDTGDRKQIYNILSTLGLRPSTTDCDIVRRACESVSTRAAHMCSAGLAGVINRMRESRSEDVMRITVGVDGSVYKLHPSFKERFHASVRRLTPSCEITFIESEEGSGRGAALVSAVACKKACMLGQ
Method in brief: (§1)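 Recombinant human GK; glucose held at 5 mM for EC₅₀ determination; run in duplicate (n = 2).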

[2] = Drug metabolism in human liver microsomes assessed as compound turnover at 1 uM after 30 mins; assay type: ADME; details: read-out: Drug metabolism
Method in brief: (§2)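 Test compound at 1 μM initial concentration was incubated with 0.25 mg/mL rat or human liver microsomes for 30 min at 37 °C; percent turnover is the percentage of parent metabolized.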

[3] = Drug metabolism in rat liver microsomes assessed as compound turnover at 1 uM after 30 mins; assay type: ADME; details: read-out: Drug metabolism; method in brief: as §2
[4] = Volume of distribution at steady state in dog at 0.5 mg/kg, iv; details: in vivo, read-out: Vdss
[5] = Half life in rat at 0.5 mg/kg, iv; assay type: ADME, organism-based; design: dose 0.5 mg/kg, route intravenous; details: in vivo
[6] = Volume of distribution at steady state in rat at 0.5 mg/kg, iv; assay type: ADME, organism-based; design: dose 0.5 mg/kg, route intravenous; details: in vivo, read-out: Vdss
Canis familiaris [7] = test: Oral bioavailability in dog at 2 mg/kg; details: in vivo
[8] = AUC in rat at 2 mg/kg, po; assay type: ADME, organism-based; design: dose 2 mg/kg, route oral; details: plasma
[9] = AUC in mouse at 5 mg/kg, po; assay type: ADME, organism-based; design: dose 5 mg/kg, route oral; details: plasma
[10] = Plasma protein binding in mouse; assay type: ADME; details: read-out: PPB (converted)
Canis familiaris [11] = test: AUC in dog at 2 mg/kg, po; details: in vivo
[12] = Plasma protein binding in human; assay type: ADME, cell-free; details: read-out: PPB (converted)
[13] = Clearance in rat at 0.5 mg/kg, iv; assay type: ADME, organism-based; design: dose 0.5 mg/kg, route intravenous; details: in vivo
Mus musculus [14] = test: Antidiabetic activity in fasted ob/ob mouse assessed as reduction in blood glucose AUC at 10 mg/kg, po administered 30 mins prior glucose challenge by oral glucose tolerance test relative to control; assay type: functional; design: scale not given: the % may be the effect or the level left
Method in brief: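 OGTT in fasted ob/ob mice with oral doses of 0.3, 1, 3 and 10 mg/kg; blood glucose AUC compared to vehicle by two-way ANOVA.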

[15] = Oral bioavailability in rat at 2 mg/kg; assay type: ADME, organism-based; details: in vivo
Mus musculus [16] = test: Hypoglycemic activity in fed C57Bl/6 mouse assessed as change in blood glucose level at 10 to 30 mg/kg, po followed by food withdrawal for 4 hrs measured 30 to 240 mins post dose by normoglycemic glucose lowering test; assay type: ADME, organism-based; design: route oral; details: in vivo
Method in brief: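 Fed male C57Bl/6 mice dosed orally with vehicle or compound (10 or 30 mg/kg) without glucose challenge, then food removed for 4 h; blood glucose sampled at various time points; two-way ANOVA versus vehicle.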

[17] = Half life in dog at 0.5 mg/kg, iv; details: in vivo
[18] = Permeability across pig LLC-PK cells; assay type: ADME, cell-based, Sus scrofa; details: LLC-PK1, read-out: permeability
Canis familiaris [19] = test: Clearance in dog at 0.5 mg/kg, iv; details: in vivo
[20] = Oral bioavailability in mouse at 5 mg/kg; assay type: ADME, organism-based; details: in vivo
[21] = Plasma protein binding in rat; assay type: ADME, cell-free; details: read-out: PPB
Hexokinase-4 [22] = biological target: T1, Hexokinase-4; test: Activation of human recombinant Glucokinase measured over 5 mins by G6-PD coupled assay in presence of 5 mM glucose and 4% HSA; method in brief: as §1
[23] = AUC in rat at 10 mg/kg, po; assay type: ADME, organism-based; design: dose 10 mg/kg, route oral; details: plasma
Method in brief: (§3)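 Rats: IV dose 1 mg/kg, n = 3; PO dose 10 mg/kg, n = 3.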

[24] = Oral bioavailability in rat at 10 mg/kg; assay type: ADME, organism-based; details: in vivo; method in brief: as §3
[25] = Clearance in mouse at 1 mg/kg, iv; assay type: ADME, organism-based; design: dose 1 mg/kg, route intravenous; details: in vivo
Method in brief: (§4)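 Mice: IV dose 1 mg/kg, n = 3; PO dose 10 mg/kg, n = 3.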

[26] = Solubility of the compound in PBS buffer at 7.4; assay type: physicochemical; details: pH 7.4
[27] = Oral bioavailability in mouse at 10 mg/kg; assay type: ADME, organism-based; details: in vivo; method in brief: as §4
Mus musculus [28] = test: Antidiabetic activity in C57Bl/6 mouse assessed as reduction in plasma glucose level at 30 mg/kg, po administered 30 mins prior glucose challenge measured 1.5 to 2 hrs post dose by oral glucose tolerance test; assay type: functional
Method in brief: (§5)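 Oral dose–response OGTT in C57Bl/6 mice at 3, 10 and 30 mg/kg; blood glucose area-under-curve assessed; significance versus vehicle by two-way ANOVA.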

Mus musculus [29] = test: Antidiabetic activity in C57Bl/6 mouse assessed as reduction in blood glucose AUC at 3 mg/kg, po administered 30 mins prior glucose challenge by oral glucose tolerance test; assay type: functional; design: scale not given: the % may be the effect or the level left; method in brief: as §5
[30] = Volume of distribution at steady state in rat at 1 mg/kg, iv; assay type: ADME, organism-based; design: dose 1 mg/kg, route intravenous; details: in vivo, read-out: Vdss; method in brief: as §3
[31] = Drug metabolism in human primary hepatocytes; assay type: ADME, cell-based, Hepatocyte; details: read-out: Drug metabolism
[32] = Half life in rat at 1 mg/kg, iv; assay type: ADME, organism-based; design: dose 1 mg/kg, route intravenous; details: in vivo; method in brief: as §3
[33] = AUC in mouse at 10 mg/kg, po; assay type: ADME, organism-based; design: dose 10 mg/kg, route oral; details: plasma; method in brief: as §4
[34] = Clearance in rat at 1 mg/kg, iv; assay type: ADME, organism-based; design: dose 1 mg/kg, route intravenous; details: in vivo; method in brief: as §3
[35] = Half life in mouse at 1 mg/kg, iv; assay type: ADME, organism-based; design: dose 1 mg/kg, route intravenous; details: in vivo; method in brief: as §4
Mus musculus [36] = test: Antidiabetic activity in C57Bl/6 mouse assessed as reduction in blood glucose AUC at 10 mg/kg, po administered 30 mins prior glucose challenge by oral glucose tolerance test; assay type: functional; design: scale not given: the % may be the effect or the level left; method in brief: as §5
[37] = Volume of distribution at steady state in mouse at 1 mg/kg, iv; assay type: ADME, organism-based; design: dose 1 mg/kg, route intravenous; details: in vivo, read-out: Vdss; method in brief: as §4

Row | Compound | EC50 (Hexokinase-4 [1]) | metabolised at 0.5 h, 1 µM [2] | metabolised at 0.5 h, 1 µM [3] | also measured
1 | CCn1nccc1Oc1cc(C[C@H]2CC[C@@](C)(O)CC2)cnc1NC(=O)NC | 0.097 µM |  |  | 
2 | CCn1nccc1Oc1cc(C(O)C2CCOCC2)cnc1NC(=O)NC (centres undefined) | 16.8 µM |  |  | 
3 | CCn1nccc1Oc1cc(C[C@H]2C[C@@H](O)C2)cnc1NC(=O)NC | 0.53 µM |  |  | 
4 | CCn1nccc1Oc1cc(C[C@H]2CC[C@](C)(O)CC2)cnc1NC(=O)NC | 0.11 µM |  |  | 
5 | CCn1nccc1Oc1cc(C[C@H]2CCO[C@H](COC)C2)cnc1NC(=O)NC | 0.49 µM |  |  | 
6 | CCn1nc(COC)cc1Oc1cc(CC2CCOCC2)cnc1NC(=O)NC | 0.82 µM |  |  | 
7 | CCOCCc1cnc(NC(=O)NC)c(Oc2cccnc2CC)c1 | 0.59 µM | 21% | 76% | 
8 | CCc1ncccc1Oc1cc(CCCOC)cnc1NC(=O)NC | 0.44 µM |  |  | 
9 | CCn1nccc1Oc1cc(C[C@H]2CC[C@H](O)CC2)cnc1NC(=O)NC | 0.068 µM |  |  | 
10 | CCc1ncccc1Oc1cc(CCCC(C)(C)O)cnc1NC(=O)NC | 0.11 µM | 31% | 17% | 
11 | CCn1nccc1Oc1cc(CCCCOC)cnc1NC(=O)NC | 0.46 µM | 10% | 31% | 
12 | CCn1nccc1Oc1cc(C[C@H]2C[C@@](C)(O)C2)cnc1NC(=O)NC | 0.71 µM |  |  | 
13 | CCc1ncccc1Oc1cc(CCCCO)cnc1NC(=O)NC | 0.35 µM | 20% | 33% | 
14 | CCn1nccc1Oc1cc(C[C@H]2C[C@](C)(O)C2)cnc1NC(=O)NC |  |  |  | Vd [4]: 2.2 L/kg; half-life [5]: 2 h; Vd [6]: 0.8 L/kg; F (Canis familiaris [7]): 72%; AUC [8]: 0.39 µM·h; AUC [9]: 6.84 µM·h; fraction unbound [10]: 0.44; AUC (Canis familiaris [11]): 6.4 µM·h; fraction unbound [12]: 0.44; clearance [13]: 1.6 L/h/kg; Activity (Mus musculus [14]): 43%; bioavailability [15]: 9%; Activity (Mus musculus [16]): Non-toxic; half-life [17]: 5.5 h; Papp [18]: 324 nm/s; CL (Canis familiaris [19]): 0.64 L/h/kg; bioavailability [20]: 44%; fraction unbound [21]: 0.5; EC50 (Hexokinase-4 [22]): 0.28 µM
15 | CCc1ncccc1Oc1cc(CCO)cnc1NC(=O)NC | 1.59 µM | 10% | 10% | 
16 | CNC(=O)Nc1ncc(CC2CCOCC2)cc1Oc1ccnn1C(C)C | 2.76 µM |  |  | 
17 | CCn1nccc1Oc1cc(CN2CCOCC2)cnc1NC(=O)NC | 7.98 µM |  |  | 
18 | CCc1ncccc1Oc1cc(CC(C)C)cnc1NC(=O)NC | 0.12 µM | 56% | 95% | 
19 | CCn1nccc1Oc1cc(CCCC(C)(C)O)cnc1NC(=O)NC | 0.37 µM | 10% | 10% | 
20 | CCc1ncccc1Oc1cc(CCCCOC)cnc1NC(=O)NC | 0.11 µM | 23% | 41% | 
21 | CCn1nccc1Oc1cc(C[C@@H]2CCO[C@@H](COC)C2)cnc1NC(=O)NC | 0.35 µM |  |  | 
22 | CCc1ncccc1Oc1cc(CC2CCCCC2)cnc1NC(=O)NC | 0.014 µM | 99% | 95% | 
23 | CCc1ncccc1Oc1cc(CC2CCOCC2)cnc1NC(=O)NC | 0.29 µM |  |  | 
24 | CCn1nccc1Oc1cc(C[C@H]2C[C@H](O)C2)cnc1NC(=O)NC | 0.5 µM |  |  | 
25 | CCn1nccc1Oc1cc(C[C@H]2CC[C@@H](O)CC2)cnc1NC(=O)NC | 0.12 µM |  |  | 
26 | CCn1nccc1Oc1cc(CC2CCOCC2)cnc1NC(=O)NC | 0.35 µM | 10% | 25% | AUC [23]: 3.51 µM·h; bioavailability [24]: 19%; clearance [25]: 1.7 L/h/kg; solubility [26]: 0.718 mg/mL (≈ 2000 µM); bioavailability [27]: 81%; Activity (Mus musculus [28]): 77 mg/dL; Activity (Mus musculus [29]): 15%; Vd [30]: 0.8 L/kg; metabolised [31]: 15%; half-life [32]: 0.41 h; AUC [33]: 13.3 µM·h; clearance [34]: 1.5 L/h/kg; half-life [35]: 0.72 h; Activity (Mus musculus [36]): 32%; Vd [37]: 1.5 L/kg
